What is called inhibition is the relative decrease from the control value, in per cent.

In assay [1] the test system is Hepatocyte growth factor receptor (Homo sapiens), P08581 [Y1235D]. The experiment in a line: Inhibition of MET Y1235D mutant at 1 uM.
Assay [2] addresses T1, Serine/threonine-protein kinase Nek1 (Homo sapiens) (UniProt Q96PY6).
T1 sequence (whole entry): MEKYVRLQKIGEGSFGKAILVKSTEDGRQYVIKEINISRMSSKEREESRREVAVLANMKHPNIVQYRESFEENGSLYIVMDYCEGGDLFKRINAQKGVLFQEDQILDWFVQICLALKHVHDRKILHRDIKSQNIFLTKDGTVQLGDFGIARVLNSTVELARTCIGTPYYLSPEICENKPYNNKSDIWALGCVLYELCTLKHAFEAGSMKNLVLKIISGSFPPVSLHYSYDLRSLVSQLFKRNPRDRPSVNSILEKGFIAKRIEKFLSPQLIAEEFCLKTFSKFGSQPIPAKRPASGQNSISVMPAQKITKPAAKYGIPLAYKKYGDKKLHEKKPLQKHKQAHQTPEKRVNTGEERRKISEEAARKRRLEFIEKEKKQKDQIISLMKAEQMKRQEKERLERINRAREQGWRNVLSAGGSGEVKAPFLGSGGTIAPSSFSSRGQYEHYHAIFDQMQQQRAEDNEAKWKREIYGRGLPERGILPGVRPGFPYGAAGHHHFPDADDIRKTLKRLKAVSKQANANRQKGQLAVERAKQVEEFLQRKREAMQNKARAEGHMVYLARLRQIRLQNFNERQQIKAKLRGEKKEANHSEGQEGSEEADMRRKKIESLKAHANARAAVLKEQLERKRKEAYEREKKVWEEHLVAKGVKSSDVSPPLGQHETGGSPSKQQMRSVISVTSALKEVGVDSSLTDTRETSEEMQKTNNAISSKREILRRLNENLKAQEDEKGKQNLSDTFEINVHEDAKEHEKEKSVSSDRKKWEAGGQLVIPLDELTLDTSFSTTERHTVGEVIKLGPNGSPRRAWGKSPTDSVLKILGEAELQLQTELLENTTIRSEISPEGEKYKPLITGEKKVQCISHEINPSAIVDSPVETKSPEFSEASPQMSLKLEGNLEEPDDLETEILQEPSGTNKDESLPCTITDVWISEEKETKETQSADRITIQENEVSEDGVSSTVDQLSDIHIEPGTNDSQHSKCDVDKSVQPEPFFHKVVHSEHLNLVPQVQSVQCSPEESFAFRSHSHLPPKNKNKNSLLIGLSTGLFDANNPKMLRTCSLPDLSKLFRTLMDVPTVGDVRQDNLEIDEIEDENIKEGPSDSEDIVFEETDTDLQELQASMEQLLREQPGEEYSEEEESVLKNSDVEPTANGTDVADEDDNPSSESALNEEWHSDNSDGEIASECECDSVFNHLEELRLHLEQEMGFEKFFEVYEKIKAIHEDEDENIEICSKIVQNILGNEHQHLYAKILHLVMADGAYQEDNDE
Description: Inhibition of NEK1 at 1 uM.

The target in assay [3] is Protein-tyrosine kinase 2-beta (Homo sapiens) (UniProt Q14289). Description: Inhibition of PYK2 at 1 uM. A digest of the protocol:
(§1)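 Single-concentration screen on the Ambit KINOMEscan platform, run against a panel of 250–400 kinases. Per-kinase inhibition was also summarized as S(90), the fraction of kinases inhibited by more than 90%.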

Assay [4] addresses Maternal embryonic leucine zipper kinase (Homo sapiens) (UniProt Q14680). The experiment in a line: Inhibition of MELK at 1 uM. In short, it runs like this:
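Kinase-panel screen using KINOMEscan technology, with 250–400 kinases per panel. Each compound was tested at a single concentration, and inhibition of each kinase was recorded. Selectivity was summarised as S(90), the fraction of kinases inhibited by more than 90%.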

Assay [5] concerns the target Vascular endothelial growth factor receptor 1 (Homo sapiens) (UniProt P17948). The experiment in a line: Inhibition of FLT1 at 1 uM. In short, it runs like this: as §1
The target of assay [6] is T2, Mitogen-activated protein kinase kinase kinase 5 (Homo sapiens) (UniProt Q99683).
T2 sequence (whole entry): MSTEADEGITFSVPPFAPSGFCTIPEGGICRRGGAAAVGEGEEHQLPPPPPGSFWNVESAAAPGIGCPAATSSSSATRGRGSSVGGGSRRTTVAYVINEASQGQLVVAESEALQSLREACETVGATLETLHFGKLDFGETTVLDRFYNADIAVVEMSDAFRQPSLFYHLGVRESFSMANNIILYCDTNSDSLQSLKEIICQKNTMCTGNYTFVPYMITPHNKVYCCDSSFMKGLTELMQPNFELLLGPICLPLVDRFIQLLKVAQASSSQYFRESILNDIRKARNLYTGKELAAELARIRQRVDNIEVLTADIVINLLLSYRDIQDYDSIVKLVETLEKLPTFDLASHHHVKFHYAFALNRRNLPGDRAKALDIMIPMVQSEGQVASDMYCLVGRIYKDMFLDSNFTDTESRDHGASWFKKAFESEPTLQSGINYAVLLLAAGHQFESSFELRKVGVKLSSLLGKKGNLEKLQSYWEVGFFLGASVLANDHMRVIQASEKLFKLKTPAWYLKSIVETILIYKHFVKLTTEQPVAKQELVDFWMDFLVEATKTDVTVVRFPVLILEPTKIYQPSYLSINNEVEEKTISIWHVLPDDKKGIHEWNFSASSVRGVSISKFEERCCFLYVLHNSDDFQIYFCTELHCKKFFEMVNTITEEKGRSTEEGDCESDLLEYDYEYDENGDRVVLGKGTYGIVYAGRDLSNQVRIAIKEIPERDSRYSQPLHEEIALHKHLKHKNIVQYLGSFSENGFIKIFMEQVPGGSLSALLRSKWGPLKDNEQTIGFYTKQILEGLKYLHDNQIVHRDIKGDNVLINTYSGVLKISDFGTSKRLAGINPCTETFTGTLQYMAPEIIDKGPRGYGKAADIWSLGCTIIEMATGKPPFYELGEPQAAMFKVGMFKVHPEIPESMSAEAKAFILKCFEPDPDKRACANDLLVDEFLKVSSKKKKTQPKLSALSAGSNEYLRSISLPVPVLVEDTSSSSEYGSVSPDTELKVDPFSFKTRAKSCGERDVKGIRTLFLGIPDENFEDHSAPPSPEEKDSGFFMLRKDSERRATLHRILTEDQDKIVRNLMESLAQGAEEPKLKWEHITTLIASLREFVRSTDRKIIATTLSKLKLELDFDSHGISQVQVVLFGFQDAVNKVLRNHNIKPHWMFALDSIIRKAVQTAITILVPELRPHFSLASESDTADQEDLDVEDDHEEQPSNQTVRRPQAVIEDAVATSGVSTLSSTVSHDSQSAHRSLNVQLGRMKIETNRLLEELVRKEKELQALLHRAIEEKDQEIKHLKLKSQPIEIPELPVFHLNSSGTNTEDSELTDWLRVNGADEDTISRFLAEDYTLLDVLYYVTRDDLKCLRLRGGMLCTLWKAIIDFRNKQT
Description: Inhibition of ASK1 at 1 uM. A digest of the protocol:
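Ambit KINOMEscan screen at a single concentration across a 250–400 kinase panel, recorded as percent inhibition. Selectivity was expressed as S(90), the fraction of kinases inhibited >90%.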

Maternal embryonic leucine zipper kinase (Homo sapiens), sequence (Q14680 whole entry, looked up): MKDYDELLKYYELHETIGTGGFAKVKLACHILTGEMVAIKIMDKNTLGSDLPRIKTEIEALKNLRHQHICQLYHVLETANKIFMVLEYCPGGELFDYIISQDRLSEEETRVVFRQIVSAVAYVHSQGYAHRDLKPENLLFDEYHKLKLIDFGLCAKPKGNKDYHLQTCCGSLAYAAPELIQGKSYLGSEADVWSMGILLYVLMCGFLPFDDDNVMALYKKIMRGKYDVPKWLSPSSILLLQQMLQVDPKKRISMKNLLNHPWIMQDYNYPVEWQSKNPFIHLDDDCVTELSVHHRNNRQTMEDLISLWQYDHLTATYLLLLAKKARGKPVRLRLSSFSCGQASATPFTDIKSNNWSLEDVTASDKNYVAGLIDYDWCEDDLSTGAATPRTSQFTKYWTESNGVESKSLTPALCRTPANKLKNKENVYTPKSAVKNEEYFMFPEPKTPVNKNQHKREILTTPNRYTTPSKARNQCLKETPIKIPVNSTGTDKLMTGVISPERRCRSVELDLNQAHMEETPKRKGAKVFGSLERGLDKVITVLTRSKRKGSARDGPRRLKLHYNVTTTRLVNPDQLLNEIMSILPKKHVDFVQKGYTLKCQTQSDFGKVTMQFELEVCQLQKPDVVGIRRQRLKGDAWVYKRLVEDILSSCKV
Hepatocyte growth factor receptor (Homo sapiens), P08581 [Y1235D], sequence (P08581 whole entry Y1235D): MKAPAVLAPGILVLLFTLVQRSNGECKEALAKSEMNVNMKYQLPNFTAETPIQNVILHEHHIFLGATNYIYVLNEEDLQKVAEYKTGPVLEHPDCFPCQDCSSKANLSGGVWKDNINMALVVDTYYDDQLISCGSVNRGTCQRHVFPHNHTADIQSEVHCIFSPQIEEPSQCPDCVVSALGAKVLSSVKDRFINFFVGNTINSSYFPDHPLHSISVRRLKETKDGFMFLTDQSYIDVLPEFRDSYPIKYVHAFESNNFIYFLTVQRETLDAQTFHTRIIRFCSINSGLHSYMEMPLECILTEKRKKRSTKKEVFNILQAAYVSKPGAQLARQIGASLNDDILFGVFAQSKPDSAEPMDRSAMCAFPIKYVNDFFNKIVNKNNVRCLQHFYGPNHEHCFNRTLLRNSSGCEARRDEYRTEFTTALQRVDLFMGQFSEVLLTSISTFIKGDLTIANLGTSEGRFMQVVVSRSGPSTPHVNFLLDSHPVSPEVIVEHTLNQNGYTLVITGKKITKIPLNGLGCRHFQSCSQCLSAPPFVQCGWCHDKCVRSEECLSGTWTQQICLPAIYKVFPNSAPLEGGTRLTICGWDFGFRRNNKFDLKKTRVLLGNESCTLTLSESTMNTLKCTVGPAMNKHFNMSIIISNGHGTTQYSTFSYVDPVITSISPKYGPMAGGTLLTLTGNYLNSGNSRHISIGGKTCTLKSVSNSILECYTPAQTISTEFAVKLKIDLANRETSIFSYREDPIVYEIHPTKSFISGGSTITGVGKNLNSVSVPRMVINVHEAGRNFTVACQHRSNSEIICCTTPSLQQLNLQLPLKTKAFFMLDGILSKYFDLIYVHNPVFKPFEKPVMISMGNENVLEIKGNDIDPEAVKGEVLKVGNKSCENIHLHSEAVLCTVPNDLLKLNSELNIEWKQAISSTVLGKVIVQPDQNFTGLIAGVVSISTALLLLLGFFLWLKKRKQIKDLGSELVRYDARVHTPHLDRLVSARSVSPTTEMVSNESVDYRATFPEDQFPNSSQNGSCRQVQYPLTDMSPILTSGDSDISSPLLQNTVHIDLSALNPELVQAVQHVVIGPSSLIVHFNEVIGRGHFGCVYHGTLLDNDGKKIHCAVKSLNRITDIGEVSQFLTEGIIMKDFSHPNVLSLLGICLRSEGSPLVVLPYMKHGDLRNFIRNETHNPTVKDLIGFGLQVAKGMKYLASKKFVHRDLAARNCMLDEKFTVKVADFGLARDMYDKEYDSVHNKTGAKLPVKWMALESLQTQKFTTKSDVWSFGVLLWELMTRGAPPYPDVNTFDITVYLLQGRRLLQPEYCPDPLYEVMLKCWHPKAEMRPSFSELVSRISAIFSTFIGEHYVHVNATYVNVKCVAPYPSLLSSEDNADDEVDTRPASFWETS
Vascular endothelial growth factor receptor 1 (Homo sapiens), sequence (P17948 whole entry): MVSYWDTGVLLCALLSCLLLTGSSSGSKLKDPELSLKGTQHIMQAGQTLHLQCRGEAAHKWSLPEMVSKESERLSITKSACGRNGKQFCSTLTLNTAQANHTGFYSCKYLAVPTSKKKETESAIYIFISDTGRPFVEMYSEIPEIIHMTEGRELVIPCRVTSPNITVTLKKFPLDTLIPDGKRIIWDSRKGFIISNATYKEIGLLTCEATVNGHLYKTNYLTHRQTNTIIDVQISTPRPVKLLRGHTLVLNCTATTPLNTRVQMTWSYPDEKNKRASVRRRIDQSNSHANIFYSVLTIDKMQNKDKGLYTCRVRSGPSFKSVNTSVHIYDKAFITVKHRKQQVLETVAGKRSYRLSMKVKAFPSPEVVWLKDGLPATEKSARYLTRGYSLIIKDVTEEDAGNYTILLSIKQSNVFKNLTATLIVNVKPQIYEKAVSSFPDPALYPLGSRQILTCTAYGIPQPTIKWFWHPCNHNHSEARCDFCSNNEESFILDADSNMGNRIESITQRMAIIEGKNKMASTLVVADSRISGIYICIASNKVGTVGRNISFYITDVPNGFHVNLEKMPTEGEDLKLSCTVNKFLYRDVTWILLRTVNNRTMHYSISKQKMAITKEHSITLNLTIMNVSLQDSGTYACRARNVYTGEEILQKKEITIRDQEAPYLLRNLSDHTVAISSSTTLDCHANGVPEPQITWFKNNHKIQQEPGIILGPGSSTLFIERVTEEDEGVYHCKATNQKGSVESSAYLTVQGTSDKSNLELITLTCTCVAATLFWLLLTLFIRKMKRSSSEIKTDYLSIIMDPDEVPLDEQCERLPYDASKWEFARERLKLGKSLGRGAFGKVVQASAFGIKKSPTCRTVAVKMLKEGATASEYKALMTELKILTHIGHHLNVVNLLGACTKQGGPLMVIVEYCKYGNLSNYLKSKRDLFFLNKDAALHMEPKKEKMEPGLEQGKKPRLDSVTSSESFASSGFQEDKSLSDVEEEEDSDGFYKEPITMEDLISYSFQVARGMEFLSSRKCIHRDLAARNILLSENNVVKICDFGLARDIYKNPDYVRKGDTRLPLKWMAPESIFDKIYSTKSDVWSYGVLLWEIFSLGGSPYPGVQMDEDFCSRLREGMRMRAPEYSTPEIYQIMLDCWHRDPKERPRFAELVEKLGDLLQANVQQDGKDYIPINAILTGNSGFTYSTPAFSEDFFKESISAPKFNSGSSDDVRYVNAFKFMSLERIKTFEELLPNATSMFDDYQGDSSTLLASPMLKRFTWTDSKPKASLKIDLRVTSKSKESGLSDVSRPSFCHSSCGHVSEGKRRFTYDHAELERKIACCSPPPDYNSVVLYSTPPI
Protein-tyrosine kinase 2-beta (Homo sapiens), sequence (Q14289 whole entry, looked up): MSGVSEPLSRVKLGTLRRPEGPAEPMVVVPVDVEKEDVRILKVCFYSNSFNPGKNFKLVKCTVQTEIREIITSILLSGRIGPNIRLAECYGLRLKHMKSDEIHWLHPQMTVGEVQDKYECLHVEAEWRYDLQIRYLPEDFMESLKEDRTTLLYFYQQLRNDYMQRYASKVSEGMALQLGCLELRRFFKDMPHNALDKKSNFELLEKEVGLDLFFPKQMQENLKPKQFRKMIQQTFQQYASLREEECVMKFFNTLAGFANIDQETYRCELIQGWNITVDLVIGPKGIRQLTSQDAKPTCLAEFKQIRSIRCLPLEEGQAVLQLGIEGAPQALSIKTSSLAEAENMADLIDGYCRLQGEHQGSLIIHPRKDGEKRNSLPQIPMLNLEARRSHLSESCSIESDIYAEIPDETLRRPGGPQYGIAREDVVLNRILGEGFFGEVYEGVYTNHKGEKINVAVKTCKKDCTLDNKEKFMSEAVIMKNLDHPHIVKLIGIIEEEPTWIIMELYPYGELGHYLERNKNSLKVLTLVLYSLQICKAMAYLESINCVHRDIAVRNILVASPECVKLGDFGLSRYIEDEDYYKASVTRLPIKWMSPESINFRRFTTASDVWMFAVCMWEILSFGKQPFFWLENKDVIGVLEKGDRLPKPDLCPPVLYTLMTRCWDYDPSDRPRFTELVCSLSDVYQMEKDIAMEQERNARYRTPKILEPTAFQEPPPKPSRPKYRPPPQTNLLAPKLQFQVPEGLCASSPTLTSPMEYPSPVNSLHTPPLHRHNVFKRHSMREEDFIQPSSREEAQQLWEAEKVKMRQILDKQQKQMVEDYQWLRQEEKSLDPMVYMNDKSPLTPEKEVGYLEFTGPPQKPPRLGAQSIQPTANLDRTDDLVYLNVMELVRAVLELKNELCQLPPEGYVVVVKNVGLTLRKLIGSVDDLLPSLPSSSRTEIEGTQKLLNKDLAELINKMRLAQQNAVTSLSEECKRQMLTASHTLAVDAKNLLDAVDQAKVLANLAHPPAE

With `FC(F)(F)c1ccc(Cl)cc1CN1CCNc2ncc(-c3ccnc(N4CCNCC4)c3)cc21`, the inhibition in assay [1] is 75%; in assay [2], below 50%; in assay [3] it was 87%; in assay [4] it was below 50%; in assay [5] it was below 50%; in assay [6], below 50%.

Regarding `CN1CCN(c2ccc(-c3cnc4c(c3)N(Cc3cc(F)ccc3F)CCN4)cn2)CC1`, the inhibition in assay [1], in assay [2], in assay [3], in assay [4], in assay [5] and in assay [6] was below 50% each time.

`CN1CCN(c2ccc(-c3cnc4c(c3)N(Cc3cc(Cl)ccc3Cl)CCN4)cn2)CC1`: the inhibition in assay [1], in assay [2], in assay [3], in assay [4], in assay [5] and in assay [6] was below 50% in each case.

For the molecule `O=C(O)c1ccc(-c2cnc3c(c2)N(Cc2cc(Cl)ccc2C(F)(F)F)CCN3)cc1`, the inhibition in assay [3], in assay [4], in assay [5] and in assay [6] was below 50% throughout.

Take `CN1CCN(c2ccc(-c3cnc4c(c3)N(Cc3cc(Cl)ccc3C(F)(F)F)CCN4)cn2)CC1`: the inhibition in assay [1] was below 50%; in assay [2], below 50%; in assay [3] it was 71%; in assay [4] it was below 50%; in assay [5] it was below 50%; in assay [6], below 50%.

Consider `COC1CCN(C(=O)c2ccc(-c3cnc4c(c3)N(Cc3cc(Cl)ccc3C(F)(F)F)CCN4)cc2)CC1`, for which the inhibition is below 50% in assay [2]; 68% in assay [3]; below 50% in assay [4]; below 50% in assay [5]; below 50% in assay [6].

In the case of `O=C(c1ccc(-c2cnc3c(c2)N(Cc2cc(Cl)ccc2C(F)(F)F)CCN3)cc1)N1CCC(N2CCCC2)CC1`, the inhibition was below 50% in assay [2]; 90.8% in assay [3]; below 50% in assay [4]; below 50% in assay [5]; below 50% in assay [6].

As to `CN1CCN(c2ccc(-c3cnc4c(c3)N(Cc3c(F)ccc(F)c3Cl)CCN4)cn2)CC1`, the inhibition was 71% in assay [1]; below 50% in assay [2]; below 50% in assay [3]; below 50% in assay [4]; below 50% in assay [5]; below 50% in assay [6].

Consider `O=C(c1ccc(-c2cnc3c(c2)N(Cc2cc(Cl)ccc2C(F)(F)F)CCN3)cc1)N1CCCCC1`, for which the inhibition in assay [3], in assay [4], in assay [5] and in assay [6] was below 50% in each case.

Regarding `CC(=O)N1CCN(c2cc(-c3cnc4c(c3)N(Cc3cc(Cl)ccc3C(F)(F)F)CCN4)ccn2)CC1`, the inhibition in assay [1] was 67%; in assay [2], below 50%; in assay [3], 84%; in assay [4], below 50%; in assay [5], below 50%; in assay [6], below 50%.

For the origin of these results see ChEMBL document CHEMBL1165965, “Synthesis and structure-activity relationships of 1,2,3,4-tetrahydropyrido[2,3-b]pyrazines as potent and selective inhibitors of the anaplastic lymphoma kinase” (Bioorg Med Chem, 2010).
